Measurements as given in ChEMBL document CHEMBL2424556, “Hybrid benzofuran-bisindole derivatives: new prototypes with promising anti-hyperlipidemic activities” (2013).
Activity calls are given as the source filed them. The calls are words filed in the database; no cut-off is given here.

Experiments:
[1] = Antioxidant activity assessed as inhibition of hydroxyl radical generation at 200 ug/mL after 90 mins by spectrophotometric analysis relative to control; type: functional
Method in brief: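 Hydroxyl radicals were generated non-enzymically from deoxyribose (2.8 mM), FeSO4 (2 mM), sodium ascorbate (2.0 mM) and H2O2 (2.8 mM) in KH2PO4 buffer pH 7.4, 2.5 mL final, with or without agent at 200 µg/ml, for 90 min at 37 °C. MDA was read spectrophotometrically by the thiobarbituric acid method against reference samples and reagent blanks.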

[2] = Antioxidant activity assessed as inhibition of microsomal lipid peroxidation at 200 ug/mL by spectrophotometric analysis relative to control; type: functional
Rattus norvegicus [3] = experiment: Antihyperlipidemic activity in Charles-Foster rat assessed as reversal of triton-induced increase in plasma phospholipid level at 100 mg/kg, po after 18 hrs relative to control; type: functional
Method in brief: (§1)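 Male adult Charles Foster rats (200-225 g), 6 per group; triton WR-1339 400 mg/kg i.p. plus oral test agent in 0.2% gum acacia suspension, given together, diet withdrawn. After 18 h, retro-orbital EDTA blood was centrifuged 2500 g, 4 °C, 10 min; plasma was diluted 1:3 in saline and TC, PL and TG were assayed enzymatically (mg/dl). Mean ± SD; Student's t-test.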

Rattus norvegicus [4] = experiment: Antihyperlipidemic activity in Charles-Foster rat assessed as reversal of triton-induced increase in plasma phospholipid level at 100 mg/kg, po after 18 hrs relative to triton-treated control; type: functional; method in brief: as §1
Rattus norvegicus [5] = experiment: Antihyperlipidemic activity in Charles-Foster rat assessed as post heparin lipolytic activity at 100 mg/kg, po after 18 hrs by spectrophotometric analysis relative to control; type: functional
Method in brief: (§2)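 Male adult Charles Foster rats (200-225 g), 6 per group. Triton WR-1339 400 mg/kg i.p.; test agent 100 mg/kg p.o. as gum acacia (0.2% w/v) suspension in water, given simultaneously, diet withdrawn; vehicle to control and triton groups. At 18 h under thiopentone (50 mg/kg), retro-orbital blood collected into EDTA and plasma separated. Post-heparin lipolytic activity read spectrophotometrically as nmol free fatty acid/h/ml plasma; mean ± SD; Student's t-test.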

Rattus norvegicus [6] = experiment: Antihyperlipidemic activity in Charles-Foster rat assessed as reversal of triton-induced increase in plasma total cholesterol level at 100 mg/kg, po after 18 hrs relative to control; type: functional; method in brief: as §1
Rattus norvegicus [7] = experiment: Antihyperlipidemic activity in Charles-Foster rat assessed as reversal of triton-induced increase in plasma triglyceride level at 100 mg/kg, po after 18 hrs relative to triton-treated control; type: functional; method in brief: as §1
Rattus norvegicus [8] = experiment: Antihyperlipidemic activity in Charles-Foster rat assessed as reversal of triton-induced increase in plasma total cholesterol level at 100 mg/kg, po after 18 hrs relative to triton-treated control; type: functional; method in brief: as §1
Rattus norvegicus [9] = experiment: Antihyperlipidemic activity in Charles-Foster rat assessed as post heparin lipolytic activity at 100 mg/kg, po after 18 hrs by spectrophotometric analysis relative to triton-treated control; type: functional; method in brief: as §2
Rattus norvegicus [10] = experiment: Antihyperlipidemic activity in Charles-Foster rat assessed as reversal of triton-induced increase in plasma triglyceride level at 100 mg/kg, po after 18 hrs relative to control; type: functional; method in brief: as §1
Rattus norvegicus [11] = experiment: Antihyperlipidemic activity in triton-induced Charles-Foster rat assessed as increase in plasma lecithin cholesterol acyltransferase activity at 100 mg/kg, po after 18 hrs by colorimetric assay; type: functional, organism-based; set-up: dose 100 mg/kg

SMILES	inhibition [1]	inhibition [2]	Activity (Rattus norvegicus [3])	Activity (Rattus norvegicus [4])	Activity (Rattus norvegicus [5])	Activity (Rattus norvegicus [6])	Activity (Rattus norvegicus [7])	Activity (Rattus norvegicus [8])	Activity (Rattus norvegicus [9])	Activity (Rattus norvegicus [10])	Activity (Rattus norvegicus [11])
Cc1c(C)c2c(c(C)c1O)CC[C@@](C)(CCC[C@H](C)CCC[C@H](C)CCCC(C)C)O2	49%	52%									
CCc1cc(C(c2c[nH]c3ccccc23)c2c[nH]c3ccccc23)cc2cc(C(=O)c3ccc(OC)cc3)oc12			190.32 mg/dL	-8%	14.26 nmol/h/mL	169.47 mg/dL	-9%	-8%	8%	196.66 mg/dL	
CCc1cc(C(c2c[nH]c3ccccc23)c2c[nH]c3ccccc23)cc2cc(C(=O)c3ccc(Cl)cc3)oc12			163.43 mg/dL	-21%	15.05 nmol/h/mL	147.36 mg/dL	-21%	-20%	14%	170.72 mg/dL	
Cc1ccc(C)c(OCCCC(C)(C)C(=O)O)c1 [GEMFIBROZIL]			134.47 mg/dL	-35%	15.85 nmol/h/mL	121.57 mg/dL	-34%	-34%	20%	142.63 mg/dL	Active
COc1ccc(C(=O)c2cc3cc(C(c4c[nH]c5ccccc45)c4c[nH]c5ccccc45)cc(C(C)C)c3o2)cc1			175.84 mg/dL	-15%	14.79 nmol/h/mL	152.89 mg/dL	-16%	-17%	12%	181.53 mg/dL	
CC(C)(C)c1cc(C(c2c[nH]c3ccccc23)c2c[nH]c3ccccc23)cc2cc(C(=O)c3ccc(Cl)cc3)oc12			187.91 mg/dL	-9%	14.37 nmol/h/mL	165.78 mg/dL	-10%	-10%	9%	194.49 mg/dL	
Cc1cc(C(c2c[nH]c3ccccc23)c2c[nH]c3ccccc23)cc2cc(C(=O)c3ccc(Cl)cc3)oc12			186.19 mg/dL	-10%	14.39 nmol/h/mL	163.94 mg/dL	-11%	-11%	9%	192.33 mg/dL	
OC[C@@H](O)[C@@H](O)[C@H](O)[C@H](O)CO	49%	52%									
CC(C)c1cc(C(c2c[nH]c3ccccc23)c2c[nH]c3ccccc23)cc2cc(C(=O)c3ccc(Cl)cc3)oc12			186.19 mg/dL	-10%	13.77 nmol/h/mL	162.1 mg/dL	-10%	-12%	4%	194.4 mg/dL	
COc1ccc(C(=O)c2cc3cc(C(c4c[nH]c5ccc([N+](=O)[O-])cc45)c4c[nH]c5ccc([N+](=O)[O-])cc45)cc(C(C)C)c3o2)cc1			186.19 mg/dL	-10%	13.75 nmol/h/mL	167.63 mg/dL	-10%	-9%	4%	193.81 mg/dL	
CCCc1cc(C(c2c[nH]c3ccc(O)cc23)c2c[nH]c3ccc(O)cc23)cc2cc(C(=O)c3ccc(OC)cc3)oc12			161.36 mg/dL	-22%	15.19 nmol/h/mL	143.68 mg/dL	-20%	-22%	15%	172.88 mg/dL	
Cc1ccc(C(=O)c2cc3cc(C(c4c[nH]c5ccccc45)c4c[nH]c5ccccc45)cc(C)c3o2)cc1			190.32 mg/dL	-8%	14.26 nmol/h/mL	169.47 mg/dL	-9%	-8%	8%	196.66 mg/dL	
CCc1cc(C(c2c[nH]c3ccc([N+](=O)[O-])cc23)c2c[nH]c3ccc([N+](=O)[O-])cc23)cc2cc(C(=O)c3ccc(OC)cc3)oc12			194.46 mg/dL	-6%	13.47 nmol/h/mL	176.84 mg/dL	-4%	-4%	2%	207.46 mg/dL	
COc1ccc(C(=O)c2cc3cc(C(c4c[nH]c5ccccc45)c4c[nH]c5ccccc45)cc(C(C)(C)C)c3o2)cc1			190.32 mg/dL	-8%	13.73 nmol/h/mL	171.31 mg/dL	-8%	-7%	4%	198.82 mg/dL	
COc1ccc(C(=O)c2cc3cc(C(c4c[nH]c5ccccc45)c4c[nH]c5ccccc45)cc(C)c3o2)cc1			184.12 mg/dL	-11%	13.71 nmol/h/mL	162.1 mg/dL	-10%	-12%	4%	194.49 mg/dL	
Cc1cc(C(c2c[nH]c3ccccc23)c2c[nH]c3ccccc23)cc2cc(C(=O)c3ccc(C#N)cc3)oc12			190.11 mg/dL	-8%	13.87 nmol/h/mL	171.25 mg/dL	-7%	-7%	5%	200.98 mg/dL	
COc1ccc(C(=O)c2cc3cc(C(c4c[nH]c5ccc(OC)cc45)c4c[nH]c5ccc(OC)cc45)cc(Cl)c3o2)cc1			165.5 mg/dL	-20%	15.19 nmol/h/mL	145.52 mg/dL	-22%	-21%	15%	168.56 mg/dL	
CC(C)c1cc(C(c2c[nH]c3ccccc23)c2c[nH]c3ccccc23)cc2cc(C(=O)c3ccc(C#N)cc3)oc12			186.19 mg/dL	-10%	13.75 nmol/h/mL	167.63 mg/dL	-10%	-9%	4%	193.81 mg/dL	
